The results in this text go back to ChEMBL document CHEMBL2177038 (J Med Chem, 2012).

Usually Ki stands for the dissociation constant of the complex between target and ligand, obtained from inhibition or displacement. A higher Ki goes with weaker binding. What is called inhibition is the drop in the measured response relative to a control, in per cent. By EC50 is commonly meant the concentration needed to bring the measured effect to its halfway point.

SMILES strings stand for the structures.

The target in series [1] is T1, Cannabinoid receptor 2 (Homo sapiens, UniProt P34972). In words: Displacement of [3H]CP55940 from human CB2 receptor expressed in CHO cells incubated for 1 hr. The series is classed as cell-based. For orientation: Loss of bound radioactivity is the signal in a displacement assay; it reports binding, not function.
T1 sequence (P34972 whole entry): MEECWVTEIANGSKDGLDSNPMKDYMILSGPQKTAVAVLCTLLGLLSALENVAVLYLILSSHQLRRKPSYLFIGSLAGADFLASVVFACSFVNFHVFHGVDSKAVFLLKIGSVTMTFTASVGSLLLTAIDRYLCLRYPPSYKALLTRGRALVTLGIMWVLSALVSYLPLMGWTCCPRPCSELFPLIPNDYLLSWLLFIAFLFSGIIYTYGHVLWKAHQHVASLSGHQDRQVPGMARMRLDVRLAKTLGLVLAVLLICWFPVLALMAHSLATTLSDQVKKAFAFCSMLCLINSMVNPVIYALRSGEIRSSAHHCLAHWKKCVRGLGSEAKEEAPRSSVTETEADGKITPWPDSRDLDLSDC
For the next series, the target named is Cannabinoid receptor 1 (Homo sapiens, UniProt P21554). Put plainly: biochemical. The series is classed as cell-based, CHO.
Chain of Cannabinoid receptor 1 (P21554 whole entry): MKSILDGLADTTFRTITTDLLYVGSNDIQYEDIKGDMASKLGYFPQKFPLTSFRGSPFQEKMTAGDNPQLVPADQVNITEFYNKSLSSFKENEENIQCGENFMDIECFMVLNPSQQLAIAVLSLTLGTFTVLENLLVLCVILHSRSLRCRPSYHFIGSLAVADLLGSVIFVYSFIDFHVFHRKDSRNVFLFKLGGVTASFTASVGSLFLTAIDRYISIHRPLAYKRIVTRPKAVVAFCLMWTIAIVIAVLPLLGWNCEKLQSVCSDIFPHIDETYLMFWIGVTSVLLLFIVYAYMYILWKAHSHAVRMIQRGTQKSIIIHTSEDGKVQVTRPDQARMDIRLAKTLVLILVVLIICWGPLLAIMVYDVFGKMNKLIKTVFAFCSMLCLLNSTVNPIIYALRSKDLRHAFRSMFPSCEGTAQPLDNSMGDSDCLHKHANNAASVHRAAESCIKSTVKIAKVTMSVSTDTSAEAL
The next series relates to PBMC. Put plainly: Toxicity against human PBMC assessed effect on cell viability at 1 to 10 uM incubated for 72 hrs by trypan blue dye exclusion method. The class given is cell-based. The gist of the method: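 PBMC from healthy medication-free donors, isolated on Ficoll-Hypaque, washed in ice-cold PBS. Cells held in medium with 10% inactivated FBS and 2 mM glutamine (5×10^5/mL; legend 10^5 cells/well). Compounds come from a 50 mM DMSO stock, final DMSO 0.02%, exposure 72 h. Viability read by trypan blue exclusion; three assays, mean ± SD.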

For series [2], the system named is Bone marrow cell. Put plainly: Inhibition of osteoclastogenesis in human mononuclear bone marrow cells incubated for 3 weeks at 37 degC by osteoclast formation assay. The class given is functional, cell-based. The gist of the method:
(§1)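 Nonadherent human marrow mononuclear cells from healthy donors, 2×10^5 per well, in MEM with 20% horse serum, 10 ng/mL M-CSF and 25 ng/mL RANKL (legend states RANKL 50 ng/mL). Compounds present throughout, with drug-containing half-medium changes twice weekly; 3 weeks at 37 °C, 5% CO2. 23c6 antibody stain; 23c6+ cells with ≥3 nuclei counted; triplicate, mean ± SD.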

Series [3] deals with T1, Cannabinoid receptor 2. Put plainly: Inverse agonist activity at human CB2 receptor expressed in CHO cells assessed as increase in forskolin-induced cAMP accumulation incubated for 45 mins by TR-FRET method based LANCE cAMP assay. The class given is functional, cell-based. (In general: Changes in cAMP serve as a functional read-out for many G protein-coupled receptors.)

The species entered for a further series is Homo sapiens. Put plainly: Selectivity index, ratio of Ki for human CB1 receptor to KI for human CB2 receptor.
Series [4] has as its system Bone marrow cell. Put plainly: Inhibition of osteoclastogenesis in human mononuclear bone marrow cells at 10 uM incubated for 3 weeks at 37 degC by osteoclast formation assay. To be noted: 504 h. The series is classed as functional. The gist of the method:
as §1

Series [5] concerns Bone marrow cell. Put plainly: Inhibition of osteoclastogenesis in human mononuclear bone marrow cells at 1 uM incubated for 3 weeks at 37 degC by osteoclast formation assay. The following applies: 504 h. The series is classed as functional. An outline of the steps: as §1
In series [6] the test system is Bone marrow cell. In words: Inhibition of osteoclastogenesis in human mononuclear bone marrow cells at 0.1 uM incubated for 3 weeks at 37 degC by osteoclast formation assay. The class given is functional. To be noted: 504 h. The gist of the method:
as §1

For the molecule `O=C(Cc1ccc(C(F)(F)F)cc1)NC(NC(=O)Cc1ccc(C(F)(F)F)cc1)c1ccccc1`, the inhibitory constant (Ki) on Cannabinoid receptor 2 [1] was above 20 µM.

On to `COc1ccc(C(NC(=O)Cc2ccc(C(F)(F)F)cc2)NC(=O)Cc2ccc(C(F)(F)F)cc2)cc1`, for which, on Cannabinoid receptor 2 [1], the Ki was above 20 µM. Turning to `CCN(CC)c1ccc(C(NC(=O)C(C)C)NC(=O)C(C)C)cc1`, the Ki on Cannabinoid receptor 1 is above 20 µM. Take `CCN(CC)c1ccc(C(NC(=O)CCc2ccccc2)NC(=O)CCc2ccccc2)cc1`: the Ki on Cannabinoid receptor 1 was above 20 µM; on Cannabinoid receptor 2 [1], 0.213 µM. Regarding `CN(C)c1ccc(C(NC(=O)Cc2ccccc2)NC(=O)Cc2ccccc2)cc1`, in the series on PBMC, the Activity result is listed as “Non-toxic”. In addition, the inhibition result in the series with Bone marrow cell [2] is “Dose-dependent effect”. Besides, the EC50 on Cannabinoid receptor 2 [3] turned out to be 0.159 µM. Besides, the Ratio Ki in the series filed under Homo sapiens is above 26. Further, on Cannabinoid receptor 1, the Ki was above 20 µM.

Regarding `O=C(Cc1ccccc1)NC(Cc1ccccc1)NC(=O)Cc1ccccc1`, the Ki at Cannabinoid receptor 1 and on Cannabinoid receptor 2 [1] was above 20 µM in each case. For the molecule `O=C(Cc1ccc(Cl)cc1)NC(NC(=O)Cc1ccc(Cl)cc1)c1ccc([N+](=O)[O-])cc1`, at Cannabinoid receptor 2 [1], the Ki is above 20 µM.

For `O=C(Cc1ccc(C(F)(F)F)cc1)NC(NC(=O)Cc1ccc(C(F)(F)F)cc1)c1ccc(C(F)(F)F)cc1`, on Cannabinoid receptor 2 [1], the Ki is above 20 µM. Take `COc1ccc(C(NC(=O)Cc2ccccc2)NC(=O)Cc2ccccc2)cc1`: in the series listed under Homo sapiens, the Ratio Ki is above 26. Moreover, the Ki at Cannabinoid receptor 1 is above 20 µM.

As for `COc1ccc(C(NC(=O)Cc2ccc(Cl)cc2)NC(=O)Cc2ccc(Cl)cc2)cc1`, the Ratio Ki in the series filed under Homo sapiens is above 65. The molecule further gave a Ki at Cannabinoid receptor 1 above 20 µM. `CCN(CC)c1ccc(C(NC(=O)/C=C/c2ccccc2)NC(=O)/C=C/c2ccccc2)cc1`: the Ratio Ki in the series filed under Homo sapiens was above 119. Further, the Ki is above 20 µM on Cannabinoid receptor 1 and 0.167 µM at Cannabinoid receptor 2 [1].

Consider `O=C(Cc1ccccc1)NC(NC(=O)Cc1ccccc1)c1ccc(N2CCCCC2)cc1`, for which the Ratio Ki in the series filed under Homo sapiens was above 34. The molecule also showed a Ki at Cannabinoid receptor 1 above 20 µM.

`CCCN(CCC)c1ccc(C(NC(=O)Cc2ccccc2)NC(=O)Cc2ccccc2)cc1`: the EC50 at Cannabinoid receptor 2 [3] was found to be 0.0283 µM. Moreover, the Ki at Cannabinoid receptor 1 is above 20 µM; at Cannabinoid receptor 2 [1], 0.022 µM. In turn, `O=C(Cc1ccc(Cl)cc1)NC(NC(=O)Cc1ccc(Cl)cc1)c1ccc(F)cc1` returned a Ki at Cannabinoid receptor 2 [1] above 20 µM. Molecule `O=C(Cc1ccc(C(F)(F)F)cc1)NC(NC(=O)Cc1ccc(C(F)(F)F)cc1)c1ccc(F)cc1` returned a Ki on Cannabinoid receptor 2 [1] above 20 µM. With `CCN(CC)c1ccc(C(NC(=O)C(C)(C)C)NC(=O)C(C)(C)C)cc1`, at Cannabinoid receptor 1, the Ki was above 20 µM. `O=C(Cc1ccc(Cl)cc1)NC(NC(=O)Cc1ccc(Cl)cc1)c1ccccc1C(F)(F)F`: in the series filed under Homo sapiens, the Ratio Ki is above 127. The same molecule had a Ki on Cannabinoid receptor 1 above 20 µM. Taken in the same sequence, the figures for `CCCCC(=O)NC(NC(=O)CCCC)c1ccc(N(CC)CC)cc1` were above 109 and above 20 µM. For the molecule `O=C(Cc1ccc(C(F)(F)F)cc1)NC(NC(=O)Cc1ccc(C(F)(F)F)cc1)c1ccc(Cl)cc1`, the Ki at Cannabinoid receptor 2 [1] is above 20 µM. For the molecule `CCCCCC(=O)NC(NC(=O)CCCCC)c1ccc(N(CC)CC)cc1`, the half-maximal effective concentration (EC50) at Cannabinoid receptor 2 [3] was found to be 0.0134 µM. In addition, in the series listed under Homo sapiens, the Ratio Ki is above 800. In addition, on Cannabinoid receptor 1, the Ki was above 20 µM. `O=C(Cc1ccccc1)NC(NC(=O)Cc1ccccc1)c1ccc(N(Cc2ccccc2)Cc2ccccc2)cc1`: the Ratio Ki in the series filed under Homo sapiens is above 99. Moreover, the Ki is above 20 µM at Cannabinoid receptor 1 and 0.203 µM on Cannabinoid receptor 2 [1]. On to `O=C(Cc1ccc(Cl)cc1)NC(NC(=O)Cc1ccc(Cl)cc1)c1ccc(Cl)cc1`, for which the Ratio Ki in the series listed under Homo sapiens is above 130. The molecule also came in with a Ki at Cannabinoid receptor 1 above 20 µM. Regarding `CCN(CC)c1ccc(C(NC(=O)c2ccccc2)NC(=O)c2ccccc2)cc1`, the Ratio Ki in the series filed under Homo sapiens is above 29. The Ki on Cannabinoid receptor 1 is above 20 µM. `CCCCCCCCCC(=O)NC(NC(=O)CCCCCCCCC)c1ccc(N(CC)CC)cc1` returned a Ki at Cannabinoid receptor 1 above 20 µM. At Cannabinoid receptor 2 [1], `O=C(Cc1ccccc1)NC(NC(=O)Cc1ccccc1)c1ccc([N+](=O)[O-])cc1` yielded a Ki above 20 µM. The molecule `Cc1ccc(C(NC(=O)Cc2ccc(C(F)(F)F)cc2)NC(=O)Cc2ccc(C(F)(F)F)cc2)cc1` displayed a Ki on Cannabinoid receptor 2 [1] above 20 µM.

Regarding `Cc1ccc(C(NC(=O)Cc2ccc(Cl)cc2)NC(=O)Cc2ccc(Cl)cc2)cc1`, the Ratio Ki in the series listed under Homo sapiens was above 43. Besides, at Cannabinoid receptor 1, the Ki is above 20 µM.

Consider `O=C(Cc1ccc(Cl)cc1)NC(NC(=O)Cc1ccc(Cl)cc1)c1ccc(C(F)(F)F)cc1`, for which the Ratio Ki in the series filed under Homo sapiens was above 198. In addition, on Cannabinoid receptor 1, the Ki was above 20 µM.

In the case of `O=C(Cc1ccc(C(F)(F)F)cc1)NC(NC(=O)Cc1ccc(C(F)(F)F)cc1)c1ccccc1F`, on Cannabinoid receptor 2 [1], the inhibition constant (Ki) was above 20 µM.

Consider `CCCCCCCC(=O)NC(NC(=O)CCCCCCC)c1ccc(N(CC)CC)cc1`, for which the Ratio Ki in the series filed under Homo sapiens is above 136. The molecule further showed a Ki on Cannabinoid receptor 1 above 20 µM.

For `O=C(Cc1ccccc1)NC(/C=C/c1ccccc1)NC(=O)Cc1ccccc1`, the Ki at Cannabinoid receptor 1 is above 20 µM. The same measure, in the same setting: under `CCCCCC(NC(=O)Cc1ccccc1)NC(=O)Cc1ccccc1` stands above 20 µM.

Turning to `CC(C)c1ccc(C(NC(=O)Cc2ccccc2)NC(=O)Cc2ccccc2)cc1`, the Activity entry in the series on PBMC is given as “Non-toxic”. In addition, in the series on Bone marrow cell [2], the inhibition entry is “Dose-dependent effect”. Besides, the EC50 on Cannabinoid receptor 2 [3] was determined as 0.00411 µM. The Ki at Cannabinoid receptor 1 was above 20 µM. Take `Nc1ccc(C(NC(=O)Cc2ccccc2)NC(=O)Cc2ccccc2)cc1`: the affinity on Cannabinoid receptor 2 [1] corresponds to a Ki of 12.6 µM. Consider `CCCCN(CCCC)c1ccc(C(NC(=O)Cc2ccccc2)NC(=O)Cc2ccccc2)cc1`, for which the Ratio Ki in the series listed under Homo sapiens was above 90. Besides, the Ki on Cannabinoid receptor 1 is above 20 µM. The molecule `O=C(Cc1ccc(Cl)cc1)NC(NC(=O)Cc1ccc(Cl)cc1)c1ccccc1` yielded a Ki at Cannabinoid receptor 2 [1] above 20 µM. Turning to `Cc1ccc(Cn2nc(C(=O)N[C@@H]3C(C)(C)[C@@H]4CC[C@@]3(C)C4)cc2-c2ccc(Cl)c(C)c2)cc1` [SR-144528], the Activity result in the series with PBMC is “Non-toxic”. On to `CCN(CC)c1ccc(C(NC(=O)Cc2ccccc2)NC(=O)Cc2ccccc2)cc1`, for which the Activity result in the series on PBMC was “Non-toxic”. In the series on Bone marrow cell [4], this molecule registered an inhibition at 10 µM of 84%. 1 µM produced 79% inhibition in the series on Bone marrow cell [5]. Further, in the series with Bone marrow cell [6], 0.1 µM produced 72% inhibition. Also, the inhibition result in the series on Bone marrow cell [2] was “Dose-dependent effect”. The EC50 at Cannabinoid receptor 2 [3] came out at 0.00573 µM. For the same molecule, the Ratio Ki in the series filed under Homo sapiens was above 313. On Cannabinoid receptor 1, this molecule had a Ki above 20 µM. For `O=C(Cc1ccccc1)NC(NC(=O)Cc1ccccc1)c1ccc(C(F)(F)F)cc1`, the Ratio Ki in the series filed under Homo sapiens is above 34. Further, the Ki on Cannabinoid receptor 1 was above 20 µM. `Cc1ccc(Cn2nc(C(=O)NC3C4(C)CCC(C4)C3(C)C)cc2-c2ccc(Cl)c(C)c2)cc1` (centres undefined): in the series on Bone marrow cell [2], the inhibition result was “Dose-dependent effect”. At Cannabinoid receptor 1, `O=C(Cc1ccccc1)NC(CCc1ccccc1)NC(=O)Cc1ccccc1` displayed a Ki above 20 µM. On to `CC(C)Oc1ccc(C(NC(=O)Cc2ccccc2)NC(=O)Cc2ccccc2)cc1`, for which, in the series with PBMC, the Activity result was “Non-toxic”. Moreover, in the series on Bone marrow cell [2], the inhibition entry is “Dose-dependent effect”. At Cannabinoid receptor 1, this molecule yielded a Ki above 20 µM.

As for `O=C(Cc1ccccc1)NC(NC(=O)Cc1ccccc1)c1ccc(N2CCCC2)cc1`, the EC50 on Cannabinoid receptor 2 [3] was 0.0171 µM. Moreover, in the series listed under Homo sapiens, the Ratio Ki is above 281. In addition, the inhibition constant Ki was above 20 µM at Cannabinoid receptor 1 and 0.071 µM on Cannabinoid receptor 2 [1].
